What was measured:
HL-60 = assay: Cytotoxicity against human HL60 cells assessed as reduction in cell viability after 72 hrs by CCK8 assay; type: functional, cell-based
How it was run: (§1)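 Cells kept in RPMI or DMEM with 10% FBS and 1% penicillin/streptomycin at 37 °C in 5% CO2. Seeded at 400-800 cells/well in 384-well plates and exposed to varying compound concentrations, with solution-only control, for 72 h. CCK8 reagent added, then absorbance read at 450 nm. Plinabulin and TSA were positive controls. Mean SD of three experiments.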

A549 = assay: Cytotoxicity against human A549 cells assessed as reduction in cell viability after 72 hrs by CCK8 assay; type: functional, cell-based; how it was run: as §1
[1] = Cytotoxicity against human HuH7 cells assessed as reduction in cell viability after 72 hrs by CCK8 assay; type: functional, cell-based, Huh-7; how it was run: as §1
[2] = Cytotoxicity against human BGC823 cells assessed as reduction in cell viability after 72 hrs by CCK8 assay; type: functional, cell-based, BGC-823; how it was run: as §1
HeLa = assay: Cytotoxicity against human HeLa cells assessed as reduction in cell viability after 72 hrs by CCK8 assay; type: functional, cell-based; how it was run: as §1
U-937 = assay: Cytotoxicity against human U937 cells assessed as reduction in cell viability after 72 hrs by CCK8 assay; type: functional, cell-based; how it was run: as §1
MCF7 = assay: Cytotoxicity against human MCF7 cells assessed as reduction in cell viability after 72 hrs by CCK8 assay; type: functional, cell-based; how it was run: as §1
NCI-H1975 = assay: Cytotoxicity against human NCI-H1975 cells assessed as reduction in cell viability after 72 hrs by CCK8 assay; type: functional, cell-based; how it was run: as §1
K562 = assay: Cytotoxicity against human K562 cells assessed as reduction in cell viability after 72 hrs by CCK8 assay; type: functional, cell-based; how it was run: as §1
MOLT-4 = assay: Cytotoxicity against human MOLT4 cells assessed as reduction in cell viability after 72 hrs by CCK8 assay; type: functional, cell-based; how it was run: as §1
[3] = Homo sapiens, HL-60, 72 h, read-out: IC50
[4] = Homo sapiens, A549, 72 h, read-out: IC50
[5] = Homo sapiens, Huh-7, 72 h, read-out: IC50
[6] = Homo sapiens, BGC-823, 72 h, read-out: IC50
[7] = Homo sapiens, HeLa, 72 h, read-out: IC50
[8] = Homo sapiens, U-937, 72 h, read-out: IC50
[9] = Homo sapiens, MCF7, 72 h, read-out: IC50
[10] = Homo sapiens, K562, 72 h, read-out: IC50
[11] = Homo sapiens, MOLT-4, 72 h, read-out: IC50
[12] = Homo sapiens, NCI-H1975, 72 h, read-out: IC50

Compound | IC50 (HL-60; hl-60) | IC50 (A549; a549) | IC50 ([1]; huh-7) | IC50 ([2]; bgc-823) | IC50 (HeLa; hela) | IC50 (U-937; u-937) | IC50 (MCF7; mcf7) | IC50 (NCI-H1975; nci-h1975) | IC50 (K562; k562) | IC50 (MOLT-4; molt-4) | IC50 (HL-60; [3]) | IC50 (A549; [4]) | IC50 [1, 5] | IC50 [2, 6] | IC50 (HeLa; [7]) | IC50 (U-937; [8]) | IC50 (MCF7; [9]) | IC50 (K562; [10]) | IC50 (MOLT-4; [11]) | IC50 (NCI-H1975; [12])
COc1ccccc1/C=c1/[nH]c(=O)/c(=C\c2ccccc2OC)[nH]c1=O | Not Active | Not Active | Not Active | Not Active | Not Active | Not Active | Not Active | Not Active | Not Active | – | – | – | – | – | – | – | – | – | – | –
C=CCn1c(=O)/c(=C\c2ccc(Cl)c(Cl)c2)[nH]c(=O)/c1=C\c1ccccc1 | Not Active | Not Active | Not Active | Not Active | Not Active | Not Active | Not Active | Not Active | Not Active | Not Active | – | – | – | – | – | – | – | – | – | –
C=CCn1c(=O)/c(=C\c2cc(OC)c(OC)c(OC)c2)[nH]c(=O)/c1=C\c1ccccc1 | Not Active | Not Active | Not Active | Not Active | Not Active | Not Active | Not Active | Not Active | Not Active | Not Active | – | – | – | – | – | – | – | – | – | –
C=CCn1c(=O)/c(=C\c2cccc(Br)c2)[nH]c(=O)/c1=C\c1cccc(Br)c1 | Not Active | Not Active | Not Active | Not Active | Not Active | Not Active | Not Active | Not Active | Not Active | Not Active | – | – | – | – | – | – | – | – | – | –
C=CCn1c(=O)/c(=C\c2cc(OC)c(OC)c(OC)c2)[nH]c(=O)/c1=C\c1cccc(Br)c1 | Not Active | Not Active | Not Active | Not Active | Not Active | Not Active | Not Active | Not Active | Not Active | Not Active | – | – | – | – | – | – | – | – | – | –
C=CCn1c(=O)/c(=C\c2cccc(Br)c2)[nH]c(=O)/c1=C\c1ccccc1OC | – | – | – | – | – | – | – | Not Active | – | – | 5.2 µM | 5.4 µM | 2.3 µM | 5.9 µM | 5.4 µM | 1.1 µM | 5.4 µM | 2.4 µM | 5 µM | –
C=CCn1c(=O)/c(=C\c2cccc(Cl)c2)[nH]c(=O)/c1=C\c1ccccc1OC | – | – | – | – | – | – | – | – | – | – | 4.5 µM | 5.2 µM | 8.9 µM | 4.6 µM | 5.5 µM | 1.2 µM | 5.2 µM | 2.7 µM | 4.9 µM | 5.1 µM
C=CCn1c(=O)/c(=C\c2cccc(F)c2)[nH]c(=O)/c1=C\c1ccccc1OC | – | – | – | – | – | – | – | – | – | – | 8.89 µM | 19.7 µM | 27.2 µM | 5.6 µM | 9.1 µM | 2.5 µM | 13.7 µM | 4.1 µM | 6.5 µM | 25.6 µM
C=CCn1c(=O)/c(=C\c2cccc(C)c2)[nH]c(=O)/c1=C\c1ccccc1OC | – | – | – | – | – | – | – | – | – | – | 16.7 µM | 22.7 µM | 21.4 µM | 20.4 µM | 19.3 µM | 5.1 µM | 20.7 µM | 8.8 µM | 16 µM | 32.8 µM
C=CCn1c(=O)/c(=C\c2ccccc2Cl)[nH]c(=O)/c1=C\c1ccccc1OC | – | – | – | – | – | – | – | – | – | – | 4.2 µM | 5.3 µM | 6.4 µM | 4.6 µM | 5.1 µM | 0.7 µM | 4.7 µM | 2.5 µM | 4.4 µM | 9.2 µM
C=CCn1c(=O)/c(=C\c2ccccc2F)[nH]c(=O)/c1=C\c1ccccc1OC | – | Not Active | – | – | – | – | – | – | – | – | 18.5 µM | – | 31.3 µM | 18.9 µM | 45 µM | 5.5 µM | 23 µM | 5.6 µM | 20 µM | 25.1 µM
C=CCn1c(=O)/c(=C\c2ccccc2C(F)(F)F)[nH]c(=O)/c1=C\c1ccccc1OC | – | – | – | – | – | – | – | – | – | – | 4.6 µM | 7 µM | 9.5 µM | 5.1 µM | 4.6 µM | 1.5 µM | 6.5 µM | 2.7 µM | 4.4 µM | 14.5 µM
C=CCn1c(=O)/c(=C\c2ccccc2OC)[nH]c(=O)/c1=C\c1ccccc1OC | – | – | – | – | – | – | – | – | – | – | 15.7 µM | 22.4 µM | 21.2 µM | 13.4 µM | 6.9 µM | 5.1 µM | 41.1 µM | 7.4 µM | 13.1 µM | 21.5 µM
C=CCn1c(=O)/c(=C\c2ccc(Cl)c(Cl)c2)[nH]c(=O)/c1=C\c1ccccc1OC | Not Active | Not Active | Not Active | Not Active | Not Active | Not Active | Not Active | Not Active | Not Active | Not Active | – | – | – | – | – | – | – | – | – | –
C=CCn1c(=O)/c(=C\c2cc(F)ccc2C)[nH]c(=O)/c1=C\c1ccccc1OC | – | – | – | – | – | – | – | – | – | – | 2.6 µM | 4.9 µM | 5.6 µM | 1.6 µM | 2.9 µM | 1 µM | 3.1 µM | 1.8 µM | 3.8 µM | 7.3 µM
COc1ccccc1/C=c1/[nH]c(=O)/c(=C\c2ccccc2OC)n(C)c1=O | – | – | Not Active | Not Active | Not Active | – | – | – | – | – | 16.2 µM | 7 µM | – | – | – | 1.5 µM | 9 µM | 2.2 µM | – | 16.9 µM
COc1ccccc1/C=c1\c(=O)[nH]/c(=C/c2ccccc2Cl)c(=O)n1C | – | – | – | – | – | – | – | – | – | – | 0.2 µM | 0.3 µM | 0.3 µM | 0.3 µM | 0.3 µM | 0.1 µM | 0.2 µM | 0.11 µM | – | 0.2 µM
COc1ccccc1/C=c1\c(=O)[nH]/c(=C/c2cccc(Cl)c2Cl)c(=O)n1C | – | – | – | – | – | – | – | – | – | – | 0.2 µM | 0.2 µM | 0.3 µM | 0.3 µM | 0.2 µM | 0.1 µM | 0.2 µM | 0.11 µM | – | 0.3 µM
COc1ccccc1/C=c1/[nH]c(=O)/c(=C\c2cccc(Cl)c2Cl)[nH]c1=O | Not Active | Not Active | Not Active | Not Active | Not Active | Not Active | Not Active | Not Active | Not Active | – | – | – | – | – | – | – | – | – | – | –
CC(C)(C)c1[nH]cnc1/C=c1\[nH]c(=O)/c(=C/c2ccccc2)[nH]c1=O [PLINABULIN] | – | – | – | – | – | – | – | – | – | – | 0.01 µM | 0.01 µM | 0.031 µM | 0.009 µM | 0.01 µM | 0.006 µM | 0.01 µM | 0.008 µM | – | 0.011 µM
